Assay results reported in ChEMBL document CHEMBL4428062, “Human Toll-like Receptor (TLR) 8-Specific Agonistic Activity in Substituted Pyrimidine-2,4-diamines” (J Med Chem, 2016).
Calls of active or inactive are those of the source. No cut-off for these calls is given here.

What was measured:
[1] = molecular target: Toll-like receptor 4 (Homo sapiens) (UniProt O00206); test: Agonist activity at human TLR4 expressed in HEK293 cells assessed as induction of NF-kappaB activity by secreted alkaline phosphatase reporter gene assay; format: cell-based
Toll-like receptor 4 (Homo sapiens), sequence (O00206 whole entry): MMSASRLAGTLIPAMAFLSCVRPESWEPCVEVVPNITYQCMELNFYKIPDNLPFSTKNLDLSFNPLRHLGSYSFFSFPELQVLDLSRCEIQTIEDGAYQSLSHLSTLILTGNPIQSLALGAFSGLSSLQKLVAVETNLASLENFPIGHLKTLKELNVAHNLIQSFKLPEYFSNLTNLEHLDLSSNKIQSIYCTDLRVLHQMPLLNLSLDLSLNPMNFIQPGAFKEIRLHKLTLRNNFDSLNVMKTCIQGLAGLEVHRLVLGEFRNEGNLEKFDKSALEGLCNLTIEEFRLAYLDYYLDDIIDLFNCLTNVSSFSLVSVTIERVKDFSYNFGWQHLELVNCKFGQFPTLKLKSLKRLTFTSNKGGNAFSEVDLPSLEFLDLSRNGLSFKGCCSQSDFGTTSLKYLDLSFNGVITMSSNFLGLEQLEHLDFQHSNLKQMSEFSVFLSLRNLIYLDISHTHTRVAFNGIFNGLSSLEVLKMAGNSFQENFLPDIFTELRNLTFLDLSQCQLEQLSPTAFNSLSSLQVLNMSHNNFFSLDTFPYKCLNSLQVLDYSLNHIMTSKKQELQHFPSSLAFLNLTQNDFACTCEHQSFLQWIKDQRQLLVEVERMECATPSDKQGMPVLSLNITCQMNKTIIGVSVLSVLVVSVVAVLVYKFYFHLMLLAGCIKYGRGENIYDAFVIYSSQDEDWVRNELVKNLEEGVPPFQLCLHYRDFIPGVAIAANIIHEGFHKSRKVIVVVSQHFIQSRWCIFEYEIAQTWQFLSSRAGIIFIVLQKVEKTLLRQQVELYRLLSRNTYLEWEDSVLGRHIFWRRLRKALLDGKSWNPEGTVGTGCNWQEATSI
Procedure, shortened: (§1)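 HEK293 reporter lines stably co-transfected with the respective human TLR and an NF-κB/AP-1-driven secreted alkaline phosphatase gene, kept in selection medium. About 10^5 cells/ml were incubated with graded concentrations of stimuli. Supernatant sAP was read spectrophotometrically at 620 nm using a chromogenic substrate in detection medium. EC50 was taken as the arithmetic mean of quadruplicate samples.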

[2] = molecular target: T1, Toll-like receptor 8 (Homo sapiens) (UniProt Q9NR97); test: Agonist activity at TLR8 in human PBMC assessed as increase in TNF-alpha production after 16 hrs by immunoassay
T1 sequence (whole entry): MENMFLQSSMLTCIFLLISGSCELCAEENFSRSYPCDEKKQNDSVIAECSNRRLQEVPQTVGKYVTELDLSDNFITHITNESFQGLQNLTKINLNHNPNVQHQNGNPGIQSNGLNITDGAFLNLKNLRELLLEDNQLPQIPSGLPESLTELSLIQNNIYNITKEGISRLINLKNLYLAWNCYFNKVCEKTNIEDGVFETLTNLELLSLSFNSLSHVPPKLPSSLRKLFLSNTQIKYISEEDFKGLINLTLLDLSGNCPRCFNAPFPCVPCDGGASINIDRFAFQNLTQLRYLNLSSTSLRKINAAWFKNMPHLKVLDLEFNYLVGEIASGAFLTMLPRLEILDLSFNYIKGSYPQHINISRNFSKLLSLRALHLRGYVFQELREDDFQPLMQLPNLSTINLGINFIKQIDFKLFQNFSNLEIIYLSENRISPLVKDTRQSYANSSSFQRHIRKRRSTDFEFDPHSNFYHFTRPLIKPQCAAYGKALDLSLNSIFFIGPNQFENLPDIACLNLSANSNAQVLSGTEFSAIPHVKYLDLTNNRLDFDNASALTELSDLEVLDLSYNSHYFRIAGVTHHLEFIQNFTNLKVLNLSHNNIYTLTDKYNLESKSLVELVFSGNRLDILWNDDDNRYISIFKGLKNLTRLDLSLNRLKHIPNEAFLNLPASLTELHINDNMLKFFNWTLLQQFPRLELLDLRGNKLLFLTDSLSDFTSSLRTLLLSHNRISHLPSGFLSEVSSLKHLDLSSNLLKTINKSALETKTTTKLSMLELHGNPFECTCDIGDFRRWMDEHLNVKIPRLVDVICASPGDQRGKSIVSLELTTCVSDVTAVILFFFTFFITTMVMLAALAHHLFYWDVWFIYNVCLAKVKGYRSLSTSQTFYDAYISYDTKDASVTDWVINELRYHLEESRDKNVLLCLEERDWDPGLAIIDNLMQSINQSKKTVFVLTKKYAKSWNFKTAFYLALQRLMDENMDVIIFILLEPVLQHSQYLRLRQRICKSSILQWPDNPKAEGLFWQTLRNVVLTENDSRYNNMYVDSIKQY
Procedure, shortened: (§2)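 Freshly isolated human PBMC from venipuncture blood (informed consent), 10^5 cells/well, stimulated 16 h with graded concentrations of compound. Supernatants collected by centrifugation and cytokines quantified in duplicate with a multiplexed cytokine/chemokine magnetic bead array.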

[3] = molecular target: T1, Toll-like receptor 8 (Homo sapiens); test: Agonist activity at TLR8 in human PBMC assessed as induction of IL-8 levels after 16 hrs by immunoassay; procedure, shortened: as §2
[4] = molecular target: T1, Toll-like receptor 8 (Homo sapiens); test: Agonist activity at TLR8 in human PBMC assessed as Th1-biased stimulatory activity measured as IFNgamma release after 16 hrs by immunoassay; procedure, shortened: as §2
[5] = molecular target: Toll-like receptor 3 (Homo sapiens) (UniProt O15455); test: Agonist activity at human TLR3 expressed in HEK293 cells assessed as induction of NF-kappaB activity by secreted alkaline phosphatase reporter gene assay; format: cell-based; procedure, shortened: as §1
Toll-like receptor 3 (Homo sapiens), sequence (O15455 whole entry): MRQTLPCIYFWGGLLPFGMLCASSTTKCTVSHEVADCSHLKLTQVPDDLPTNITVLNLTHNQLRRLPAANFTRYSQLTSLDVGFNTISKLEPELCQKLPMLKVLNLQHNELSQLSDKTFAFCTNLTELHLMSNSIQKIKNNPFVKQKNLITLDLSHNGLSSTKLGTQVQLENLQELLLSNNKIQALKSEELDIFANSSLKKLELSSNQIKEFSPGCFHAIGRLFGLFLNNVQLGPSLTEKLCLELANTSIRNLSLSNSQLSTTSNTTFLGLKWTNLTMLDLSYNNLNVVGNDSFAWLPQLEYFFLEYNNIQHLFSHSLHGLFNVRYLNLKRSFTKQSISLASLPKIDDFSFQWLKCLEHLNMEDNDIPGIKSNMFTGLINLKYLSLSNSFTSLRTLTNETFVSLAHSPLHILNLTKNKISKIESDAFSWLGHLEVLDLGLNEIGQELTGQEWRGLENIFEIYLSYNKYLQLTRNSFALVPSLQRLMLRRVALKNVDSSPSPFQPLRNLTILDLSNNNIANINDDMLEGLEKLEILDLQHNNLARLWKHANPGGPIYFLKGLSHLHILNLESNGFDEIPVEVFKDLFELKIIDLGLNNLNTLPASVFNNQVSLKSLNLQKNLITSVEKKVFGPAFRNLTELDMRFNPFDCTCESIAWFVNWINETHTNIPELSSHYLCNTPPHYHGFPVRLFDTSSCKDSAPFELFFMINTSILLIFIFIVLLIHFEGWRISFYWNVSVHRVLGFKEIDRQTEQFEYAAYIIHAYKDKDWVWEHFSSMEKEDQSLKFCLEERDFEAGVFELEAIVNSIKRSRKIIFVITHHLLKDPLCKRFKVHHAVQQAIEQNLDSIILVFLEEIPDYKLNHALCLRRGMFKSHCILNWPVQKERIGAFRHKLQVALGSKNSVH

[6] = molecular target: Toll-like receptor 5 (Homo sapiens) (UniProt O60602); test: Agonist activity at human TLR5 expressed in HEK293 cells assessed as induction of NF-kappaB activity by secreted alkaline phosphatase reporter gene assay; format: cell-based; procedure, shortened: as §1
Toll-like receptor 5 (Homo sapiens), sequence (O60602 whole entry): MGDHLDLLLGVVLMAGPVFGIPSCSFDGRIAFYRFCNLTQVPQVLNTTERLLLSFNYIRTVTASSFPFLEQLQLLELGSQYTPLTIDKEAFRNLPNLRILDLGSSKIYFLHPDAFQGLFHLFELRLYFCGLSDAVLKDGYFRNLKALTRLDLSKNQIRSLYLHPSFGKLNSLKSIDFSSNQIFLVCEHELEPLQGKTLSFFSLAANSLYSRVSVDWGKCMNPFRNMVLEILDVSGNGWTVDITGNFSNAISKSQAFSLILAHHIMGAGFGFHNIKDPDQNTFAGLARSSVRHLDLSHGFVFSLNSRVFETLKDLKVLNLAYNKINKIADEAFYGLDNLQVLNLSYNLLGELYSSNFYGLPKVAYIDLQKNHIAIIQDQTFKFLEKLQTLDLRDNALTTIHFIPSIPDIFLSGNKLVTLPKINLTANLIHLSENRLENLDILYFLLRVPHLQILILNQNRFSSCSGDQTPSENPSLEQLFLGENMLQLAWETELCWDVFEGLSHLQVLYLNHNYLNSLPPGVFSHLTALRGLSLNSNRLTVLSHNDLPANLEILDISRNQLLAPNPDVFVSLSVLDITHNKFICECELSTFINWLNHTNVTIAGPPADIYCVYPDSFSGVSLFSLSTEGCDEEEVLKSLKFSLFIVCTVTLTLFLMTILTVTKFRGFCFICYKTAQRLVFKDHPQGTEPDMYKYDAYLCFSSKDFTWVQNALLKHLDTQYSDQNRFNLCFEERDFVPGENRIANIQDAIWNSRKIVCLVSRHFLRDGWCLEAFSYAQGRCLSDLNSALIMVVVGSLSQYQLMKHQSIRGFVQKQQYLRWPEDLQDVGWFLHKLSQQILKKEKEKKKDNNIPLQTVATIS

[7] = molecular target: T2, Toll-like receptor 7 (Homo sapiens) (UniProt Q9NYK1); test: Agonist activity at human TLR7 expressed in HEK293 cells assessed as induction of NF-kappaB activity by secreted alkaline phosphatase reporter gene assay; format: cell-based; procedure, shortened: as §1
T2 sequence (whole entry): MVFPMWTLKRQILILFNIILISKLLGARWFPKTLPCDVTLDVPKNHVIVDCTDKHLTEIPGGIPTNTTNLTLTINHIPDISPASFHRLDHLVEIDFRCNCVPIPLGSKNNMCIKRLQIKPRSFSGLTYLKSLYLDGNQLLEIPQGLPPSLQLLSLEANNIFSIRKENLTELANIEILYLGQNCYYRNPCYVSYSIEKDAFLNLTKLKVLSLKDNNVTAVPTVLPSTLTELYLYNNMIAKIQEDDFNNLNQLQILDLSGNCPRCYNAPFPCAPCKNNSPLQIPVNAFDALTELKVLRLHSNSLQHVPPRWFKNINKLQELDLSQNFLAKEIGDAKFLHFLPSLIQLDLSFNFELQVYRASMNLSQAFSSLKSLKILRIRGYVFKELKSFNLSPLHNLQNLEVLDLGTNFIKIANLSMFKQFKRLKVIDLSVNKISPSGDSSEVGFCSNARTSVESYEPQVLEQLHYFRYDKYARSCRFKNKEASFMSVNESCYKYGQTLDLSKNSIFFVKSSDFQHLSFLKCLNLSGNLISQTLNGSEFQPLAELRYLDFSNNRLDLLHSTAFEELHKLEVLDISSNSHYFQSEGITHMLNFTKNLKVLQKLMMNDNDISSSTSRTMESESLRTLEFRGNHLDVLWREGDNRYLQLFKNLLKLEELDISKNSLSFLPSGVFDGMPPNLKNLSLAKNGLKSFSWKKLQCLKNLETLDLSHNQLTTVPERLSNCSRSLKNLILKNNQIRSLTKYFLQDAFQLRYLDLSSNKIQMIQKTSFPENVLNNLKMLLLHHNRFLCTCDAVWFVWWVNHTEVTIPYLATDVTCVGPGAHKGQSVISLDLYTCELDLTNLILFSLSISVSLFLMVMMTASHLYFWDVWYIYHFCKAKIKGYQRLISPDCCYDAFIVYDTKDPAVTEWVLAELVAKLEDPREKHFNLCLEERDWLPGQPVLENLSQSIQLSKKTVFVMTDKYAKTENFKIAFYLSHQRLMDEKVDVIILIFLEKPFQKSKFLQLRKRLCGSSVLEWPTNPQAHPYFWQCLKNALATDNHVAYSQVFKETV

[8] = molecular target: T1, Toll-like receptor 8 (Homo sapiens); test: Agonist activity at TLR8 in human PBMC assessed as induction of IL-6 levels after 16 hrs by immunoassay; procedure, shortened: as §2
[9] = molecular target: T1, Toll-like receptor 8 (Homo sapiens); test: Agonist activity at TLR8 in human PBMC assessed as Th1-biased stimulatory activity measured as IL-12 release after 16 hrs by immunoassay; procedure, shortened: as §2
[10] = molecular target: T3, Toll-like receptor 8 (Homo sapiens, UniProt Q9NR97); test: Agonist activity at human TLR8 expressed in HEK293 cells assessed as induction of NF-kappaB activity by secreted alkaline phosphatase reporter gene assay; format: cell-based; procedure, shortened: as §1
T3 sequence (Q9NR97 whole entry): T1 sequence (whole entry)

**Q.** How did the Activity [1] turn out when `CCCCNc1nc(N)nc(-c2ccccc2)c1CCCCN` was run?
**A.** The Activity was “inactive”.

**Q.** And the Activity [2]?
**A.** The Activity was “inactive”.

**Q.** What about the Activity [3] of the same compound?
**A.** Its Activity is “inactive”.

**Q.** What about the Activity [4] of the same compound?
**A.** Its Activity is “inactive”.

**Q.** What about the Activity [5] of the same compound?
**A.** The Activity was “inactive”.

**Q.** What about the Activity [6] of the same compound?
**A.** Its Activity is “inactive”.

**Q.** What about the Activity [7] of the same compound?
**A.** The Activity was “inactive”.

**Q.** What about the Activity [8] of the same compound?
**A.** Its Activity is “inactive”.

**Q.** And the Activity [9]?
**A.** Its Activity is “inactive”.

**Q.** Which Activity [1] does the source give for `CCCCNc1nc(N)nc(C)c1I` here?
**A.** Its Activity is “inactive”.

**Q.** What about the Activity [2] of the same compound?
**A.** Its Activity is “Active”.

**Q.** And the Activity [3]?
**A.** The Activity was “Active”.

**Q.** What about the Activity [4] of the same compound?
**A.** The Activity was “Active”.

**Q.** What about the Activity [5] of the same compound?
**A.** Its Activity is “inactive”.

**Q.** And the Activity [6]?
**A.** The Activity was “inactive”.

**Q.** And the Activity [7]?
**A.** Its Activity is “inactive”.

**Q.** And the EC50 [10]?
**A.** Its EC50 is 1640 nM.

**Q.** And the Activity [8]?
**A.** Its Activity is “Active”.

**Q.** And the Activity [9]?
**A.** Its Activity is “Active”.

**Q.** `CCCCNc1cc(-c2ccccc2)nc(N)n1` was tested. Which Activity [1] did it give?
**A.** The Activity was “inactive”.

**Q.** What about the Activity [2] of the same compound?
**A.** Its Activity is “inactive”.

**Q.** And the Activity [3]?
**A.** Its Activity is “inactive”.

**Q.** What about the Activity [4] of the same compound?
**A.** Its Activity is “inactive”.

**Q.** What about the Activity [5] of the same compound?
**A.** The Activity was “inactive”.

**Q.** And the Activity [6]?
**A.** Its Activity is “inactive”.

**Q.** And the Activity [7]?
**A.** The Activity was “inactive”.

**Q.** And the EC50 [10]?
**A.** The EC50 was 6700 nM.

**Q.** What about the Activity [8] of the same compound?
**A.** The Activity was “inactive”.

**Q.** And the Activity [9]?
**A.** Its Activity is “inactive”.

**Q.** Which results are given for `CCCCCn1c(N)nc2c(C)cccc21`?
**A.** Activity [1]: inactive; Activity [2]: Active; Activity [3]: Active; Activity [5]: inactive; Activity [6]: inactive; Activity [7]: inactive; EC50 [10]: 1800 nM; Activity [8]: Active

**Q.** Which results are given for `CCCCNc1nc(N)nc(C)c1CCCCN`?
**A.** Activity [1]: inactive; Activity [3]: inactive; Activity [4]: Active; Activity [5]: inactive; Activity [6]: inactive; Activity [7]: inactive; EC50 [10]: 300 nM; Activity [8]: inactive; Activity [9]: Active
